Data reported in ChEMBL document CHEMBL1795242, “Peptidomimetic inhibitors of bacterial peptide deformylase” (Bioorg Med Chem Lett, 2011).
Converted amounts (≈) assume the structure as drawn.

How the values were obtained:
[1] = system: Streptococcus pneumoniae; assay: Antibacterial activity against Streptococcus pneumoniae; format: functional
Method in brief: (§1)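 MIC against respiratory-tract-infection pathogens: Gram-positive S. pneumoniae and Gram-negative H. influenzae and M. catarrhalis. Where more than one strain was tested, the MIC is given as a range across strains. The minimum number of strains was 3 for H. influenzae and 1 for M. catarrhalis.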

[2] = biological target: T1, Peptide deformylase (Escherichia coli, UniProt Q9JN24); assay: Inhibition of Escherichia coli nickel containing peptide deformylase
T1 sequence (Q9JN24 whole entry): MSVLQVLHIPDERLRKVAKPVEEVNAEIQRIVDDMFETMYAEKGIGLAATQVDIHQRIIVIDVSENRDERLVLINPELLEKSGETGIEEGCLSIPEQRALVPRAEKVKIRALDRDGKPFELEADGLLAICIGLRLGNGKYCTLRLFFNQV

[3] = system: Moraxella catarrhalis; assay: Antibacterial activity against Moraxella catarrhalis; format: functional; method in brief: as §1
[4] = system: Haemophilus influenzae; assay: Antibacterial activity against Haemophilus influenzae; format: functional; method in brief: as §1
[5] = biological target: T2, Peptide deformylase (Escherichia coli) (UniProt Q9JN24); assay: Inhibition of Escherichia coli nickel containing peptide deformylase at 1 uM
T2 sequence (whole entry): T1 sequence (Q9JN24 whole entry)

For `COc1ccccc1NC(=O)N1CCCN1C(=O)[C@H](CC1CCCC1)CN(O)C=O`, the MIC [1] was 8 mg/L (≈ 19.1 µM), the IC50 [2] was 0.007 µM and the MIC [3] was 0.25 mg/L (≈ 0.597 µM). For the same compound, the MIC [4] was 1 mg/L (≈ 2.39 µM).
Work on `O=CN(O)C[C@@H](CC1CCCC1)C(=O)N1CCCCN1C(=O)Cc1ccccc1` yielded an MIC [1] of 0.5 mg/L (≈ 1.25 µM), an IC50 [2] of 0.06 µM and an MIC [4] of 0.25 mg/L (≈ 0.623 µM).
Work on `O=C(C[C@@H](CC1CCCC1)C(=O)N1CCCCN1C(=O)c1ccco1)NO` yielded an MIC [1] of 2 mg/L (≈ 5.3 µM), an IC50 [2] of 0.008 µM and an MIC [3] of 0.06 mg/L (≈ 0.159 µM). The MIC [4] was 0.06 mg/L (≈ 0.159 µM).
`O=CN(O)C[C@@H](CC1CCCC1)C(=O)N1CCCCN1C(=O)c1cccnc1` showed an inhibition [5] of 40%.
`O=CN(O)C[C@@H](CC1CCCC1)C(=O)N1CCCN1C(=O)Nc1ccc(C(F)(F)F)cc1` showed an MIC [1] of 2 mg/L (≈ 4.38 µM), an IC50 [2] of 0.03 µM and an MIC [3] of 0.06 mg/L (≈ 0.131 µM). For the same compound, the MIC [4] was 2 mg/L (≈ 4.38 µM).
`O=CN(O)C[C@@H](CC1CCCC1)C(=O)N1CCCCN1C(=O)Nc1ccccc1` showed an MIC [1] of 2 mg/L (≈ 4.97 µM), an IC50 [2] of 0.02 µM and an MIC [4] of under 0.125 mg/L.
`O=CN(O)C[C@@H](CC1CCCC1)C(=O)N1CCCN1C(=O)c1ccncc1` gave an MIC [1] of 16 mg/L (≈ 42.7 µM), an IC50 [2] of 0.06 µM and an MIC [4] of 2 mg/L (≈ 5.34 µM).
Compound `COc1cccc(NC(=O)N2CCCN2C(=O)[C@H](CC2CCCC2)CN(O)C=O)c1` has an MIC [1] of 4 mg/L (≈ 9.56 µM), an IC50 [2] of 0.01 µM and an MIC [4] of under 0.125 mg/L.
Compound `O=CN(O)C[C@@H](CC1CCCC1)C(=O)N1CCCCN1C(=O)c1ccncc1` has an MIC [1] of 2 mg/L (≈ 5.15 µM), an IC50 [2] of 0.3 µM and an MIC [4] of 2 mg/L (≈ 5.15 µM).
`O=CN(O)C[C@@H](CC1CCCC1)C(=O)N1CCCCN1C(=O)c1ccccc1` gave an MIC [1] of 0.5 mg/L (≈ 1.29 µM), an IC50 [2] of 0.5 µM and an MIC [4] of 1 mg/L (≈ 2.58 µM).
`O=CN(O)C[C@@H](CC1CCCC1)C(=O)N1CCCCN1C(=O)C1CCCCC1` was tested, and the MIC [1] was 0.5 mg/L (≈ 1.27 µM), the IC50 [2] was 0.2 µM and the MIC [4] was 4 mg/L (≈ 10.2 µM).
In the case of `O=CN(O)C[C@@H](CC1CCCC1)C(=O)N1CCCCN1C(=O)Nc1ccc(C(F)(F)F)cc1`, the IC50 [2] is reported as 0.009 µM and the MIC [4] is reported as 0.25 mg/L (≈ 0.531 µM).
With `O=CN(O)C[C@@H](CC1CCCC1)C(=O)N1CCCN1C(=O)c1ccc(F)cc1` the IC50 [2] was 0.02 µM and the MIC [4] was 4 mg/L (≈ 10.2 µM).
`COc1ccc(C(=O)N2CCCN2C(=O)[C@H](CC2CCCC2)CN(O)C=O)cc1` gave an MIC [1] of 4 mg/L (≈ 9.91 µM), an IC50 [2] of 0.05 µM and an MIC [4] of 16 mg/L (≈ 39.7 µM).
Work on `CC(C)(C)OC(=O)N1CCCCN1C(=O)[C@H](CC1CCCC1)CN(O)C=O` yielded an MIC [1] of 4 mg/L (≈ 10.4 µM), an IC50 [2] of 0.009 µM and an MIC [4] of 1 mg/L (≈ 2.61 µM).
`COc1ccccc1NC(=O)N1CCCCN1C(=O)[C@H](CC1CCCC1)CN(O)C=O` gave an MIC [1] of 4 mg/L (≈ 9.25 µM), an IC50 [2] of 0.01 µM and an MIC [4] of 0.5 mg/L (≈ 1.16 µM).
`O=CN(O)C[C@@H](CC1CCCC1)C(=O)N1CCCN1C(=O)c1ccccc1` was tested, and the IC50 [2] was 0.07 µM and the MIC [4] was 2 mg/L (≈ 5.36 µM).
In the case of `COc1cccc(NC(=O)N2CCCCN2C(=O)[C@H](CC2CCCC2)CN(O)C=O)c1`, the MIC [1] is reported as 2 mg/L (≈ 4.62 µM), the IC50 [2] is reported as 0.02 µM and the MIC [4] is reported as under 0.125 mg/L.
In the case of `COc1ccc(C(=O)N2CCCCN2C(=O)[C@H](CC2CCCC2)CN(O)C=O)cc1`, the MIC [1] is reported as 0.5 mg/L (≈ 1.2 µM), the IC50 [2] is reported as 0.1 µM and the MIC [4] is reported as 1 mg/L (≈ 2.4 µM).
`O=CN(O)C[C@@H](CC1CCCC1)C(=O)N1CCCN1C(=O)Cc1ccccc1` was tested, and the MIC [1] was 4 mg/L (≈ 10.3 µM), the IC50 [2] was 0.03 µM and the MIC [4] was 2 mg/L (≈ 5.16 µM).
In the case of `O=CN(O)C[C@@H](CC1CCCC1)C(=O)N1CCCCN1C(=O)Nc1ccc(F)cc1`, the MIC [1] is reported as 4 mg/L (≈ 9.51 µM), the IC50 [2] is reported as 0.01 µM and the MIC [4] is reported as under 0.125 mg/L.
With `O=C(C[C@@H](CC1CCCC1)C(=O)N1CCCCN1C(=O)Nc1ccccc1)NO` the MIC [1] was 4 mg/L (≈ 9.94 µM), the IC50 [2] was 0.02 µM and the MIC [4] was 1 mg/L (≈ 2.48 µM).
In the case of `O=CN(O)C[C@@H](CC1CCCC1)C(=O)N1CCCCN1C(=O)c1ccc(F)cc1`, the MIC [1] is reported as 0.5 mg/L (≈ 1.23 µM), the IC50 [2] is reported as 0.06 µM and the MIC [4] is reported as 0.5 mg/L (≈ 1.23 µM).
Compound `O=CN(O)C[C@@H](CC1CCCC1)C(=O)N1CCCN1C(=O)c1ccco1` has an MIC [1] of 4 mg/L (≈ 11 µM), an IC50 [2] of 0.03 µM and an MIC [3] of under 0.125 mg/L. For the same compound, the MIC [4] was under 0.125 mg/L.
`COCC(=O)N1CCCN1C(=O)[C@H](CC1CCCC1)CN(O)C=O` was tested, and the IC50 [2] was 0.06 µM and the MIC [4] was 1 mg/L (≈ 2.93 µM).
For `O=CN(O)C[C@@H](CC1CCCC1)C(=O)N1CCCN1C(=O)C1CCCCC1`, the IC50 [2] was 0.04 µM and the MIC [4] was 4 mg/L (≈ 10.5 µM).
`O=CN(O)C[C@@H](CC1CCCC1)C(=O)N1CCCN1C(=O)Nc1ccc(F)cc1` was tested, and the MIC [1] was 8 mg/L (≈ 19.7 µM), the IC50 [2] was 0.01 µM and the MIC [4] was under 0.125 mg/L.
`CC(C)(C)OC(=O)N1CCCN1C(=O)[C@H](CC1CCCC1)CN(O)C=O` gave an MIC [1] of 8 mg/L (≈ 21.7 µM), an IC50 [2] of 0.03 µM and an MIC [3] of under 0.125 mg/L. The MIC [4] was 0.5 mg/L (≈ 1.35 µM).
Work on `O=CN(O)C[C@@H](CC1CCCC1)C(=O)N1CCCN1C(=O)c1cccnc1` yielded an IC50 [2] of 0.3 µM and an MIC [4] of 2 mg/L (≈ 5.34 µM).
`O=CN(O)C[C@@H](CC1CCCC1)C(=O)N1CCCN1C(=O)c1ccoc1` showed an IC50 [2] of 0.01 µM and an MIC [4] of 1 mg/L (≈ 2.75 µM).
`O=CN(O)C[C@@H](CC1CCCC1)C(=O)N1CCCCN1C(=O)c1ccco1` gave an MIC [1] of 0.5 mg/L (≈ 1.32 µM), an IC50 [2] of 0.005 µM and an MIC [3] of under 0.125 mg/L. The MIC [4] was under 0.125 mg/L.
`O=CN(O)C[C@@H](CC1CCCC1)C(=O)N1CCCN1C(=O)Nc1ccccc1` was tested, and the MIC [1] was 4 mg/L (≈ 10.3 µM), the IC50 [2] was 0.01 µM and the MIC [4] was under 0.125 mg/L.
For `COCC(=O)N1CCCCN1C(=O)[C@H](CC1CCCC1)CN(O)C=O`, the MIC [1] was 1 mg/L (≈ 2.81 µM), the IC50 [2] was 0.2 µM and the MIC [4] was 0.25 mg/L (≈ 0.703 µM).
`O=CN(O)C[C@@H](CC1CCCC1)C(=O)N1CCCCN1C(=O)c1ccoc1` was tested, and the MIC [1] was 0.5 mg/L (≈ 1.32 µM), the IC50 [2] was 0.006 µM and the MIC [3] was under 0.03 mg/L. The MIC [4] was 0.125 mg/L (≈ 0.331 µM).
